Measured values as given in ChEMBL document CHEMBL1126688, “Interphenylene 7-oxabicyclo[2.2.1]heptane oxazoles. Highly potent, selective, and long-acting thromboxane A2 receptor antagonists” (J Med Chem, 1993).

Tests used:
[1] = Partition coefficient (logP); assay type: physicochemical; settings: octanol/water
Outline: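 log P came from reversed-phase TLC Rm values on C18 plates. Eluent was acetone in 0.5 M aqueous KBr, buffered with 0.25 N triethylammonium phosphate to pH 7.3. Values were converted with a calibration curve built from shake-flask partition coefficients (pH 7.0) of seven oxabicycloheptane compounds spanning a range of lipophilicities.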

Homo sapiens [2] = organism: Homo sapiens; assay: Inhibitory activity against platelet aggregation, induced by arachidonic acid in human platelet rich plasma; assay type: functional; settings: read-out: I50
Outline: (§1)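 Human platelet-rich plasma. Aggregation was induced by exogenous arachidonic acid or by the TxA2 mimetic U-46,619, each at a single fixed agonist level. I50 was taken as the antagonist concentration giving 50% inhibition of aggregation.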

Thromboxane A2 receptor = target: T1, Thromboxane A2 receptor (Homo sapiens, UniProt P21731); assay: Inhibitory binding activity against TXA2 receptor in human platelet membrane, using [3H]-SQ 29548 as the radioligand
T1 sequence (P21731 whole entry): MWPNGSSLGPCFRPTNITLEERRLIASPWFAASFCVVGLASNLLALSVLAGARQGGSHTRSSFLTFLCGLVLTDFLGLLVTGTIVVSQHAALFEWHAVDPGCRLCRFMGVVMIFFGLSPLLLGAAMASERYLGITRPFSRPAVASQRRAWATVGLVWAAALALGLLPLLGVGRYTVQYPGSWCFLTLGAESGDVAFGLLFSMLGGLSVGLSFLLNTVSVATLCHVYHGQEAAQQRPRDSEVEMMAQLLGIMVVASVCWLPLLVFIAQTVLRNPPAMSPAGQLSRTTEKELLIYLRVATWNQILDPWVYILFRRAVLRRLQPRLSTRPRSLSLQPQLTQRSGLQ
Outline: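 Competition binding of [3H]-SQ 29,548 to TxA2 receptors in human platelet membranes, measured as inhibition of specific binding. Kd (inhibition constant) was calculated from each compound's I50 value. A slope factor is also reported.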

Homo sapiens [3] = organism: Homo sapiens; assay: Inhibitory activity against platelet aggregation, induced by U-46619 in human platelet rich plasma; assay type: functional; settings: read-out: I50; outline: as §1
Mus musculus = assay: In vivo duration of action required to prevent death in mice, after i.v. administration of U-46619 (2 mg/kg) at 0.2 mg/kg p.o.; settings: po

Compound: O=C(O)CCc1ccccc1CC1C2CCC(O2)C1c1nc(C(=O)NCCCCC(F)(F)F)co1 (stereo not drawn)
- logP [1]: 1.59
- IC50 (Homo sapiens [2]): 12 nM
- Kd (Thromboxane A2 receptor): 4.8 nM
- IC50 (Homo sapiens [3]): 29 nM

Compound: O=C(O)CCc1ccccc1CC1C2CCC(O2)C1c1nc(C(=O)CCCCCC2CCCCC2)co1 (stereo not drawn)
- IC50 (Homo sapiens [2]): 4 nM
- Kd (Thromboxane A2 receptor): 0.05 nM
- IC50 (Homo sapiens [3]): 11 nM

Compound: O=C(O)CCc1ccccc1CC1C2CCC(O2)C1c1nc(/C=C/CCCCC2CCCCC2)co1 (stereo not drawn)
- IC50 (Homo sapiens [2]): 320 nM
- IC50 (Homo sapiens [3]): 2760 nM

Compound: O=C(O)CCc1ccccc1CC1C2CCC(O2)C1c1nc(C(=O)NCCC2CCCCC2)co1 (stereo not drawn)
- T50 (Mus musculus): 8.3 h
- logP [1]: 1.03
- IC50 (Homo sapiens [2]): 2 nM
- Kd (Thromboxane A2 receptor): 0.7 nM

Compound: COc1ccc(CCCCNC(=O)c2coc(C3C4CCC(O4)C3Cc3ccccc3CCC(=O)O)n2)cc1 (stereo not drawn)
- logP [1]: 2.49
- IC50 (Homo sapiens [2]): 16 nM
- Kd (Thromboxane A2 receptor): 0.3 nM
- IC50 (Homo sapiens [3]): 62 nM

Compound: COc1ccc(NC(=O)c2coc(C3C4CCC(O4)C3Cc3ccccc3CCC(=O)O)n2)cc1 (stereo not drawn)
- logP [1]: 0.95
- IC50 (Homo sapiens [2]): 6 nM

Compound: CSc1ccc(CCCCNC(=O)c2coc(C3C4CCC(O4)C3Cc3ccccc3CCC(=O)O)n2)cc1 (stereo not drawn)
- logP [1]: 1.66
- IC50 (Homo sapiens [2]): 6 nM
- Kd (Thromboxane A2 receptor): 2.9 nM

Compound: O=C(NCCCCC1CCCCC1)c1coc(C2C3CCC(O3)C2Cc2ccccc2C(=O)O)n1 (stereo not drawn)
- IC50 (Homo sapiens [2]): 52 nM
- IC50 (Homo sapiens [3]): 171 nM

Compound: O=C(O)CCc1ccccc1CC1C2CCC(O2)C1c1nc(C(=O)NCCCCc2ccc(F)cc2)co1 (stereo not drawn)
- T50 (Mus musculus): 22.5 h
- logP [1]: 2.17
- IC50 (Homo sapiens [2]): 4 nM
- Kd (Thromboxane A2 receptor): 3.9 nM
- IC50 (Homo sapiens [3]): 11 nM

Compound: CC(C)NC(=O)c1coc(C2C3CCC(O3)C2Cc2ccccc2CCC(=O)O)n1 (stereo not drawn)
- T50 (Mus musculus): 10 h
- logP [1]: 0.05
- IC50 (Homo sapiens [2]): 7 nM
- Kd (Thromboxane A2 receptor): 26 nM
- IC50 (Homo sapiens [3]): 63 nM

Compound: O=C(O)CCc1ccccc1CC1C2CCC(O2)C1c1nc(C(=O)Nc2ccccc2)co1 (stereo not drawn)
- logP [1]: 1.19
- IC50 (Homo sapiens [2]): 12 nM

Compound: CCCNC(=O)c1coc(C2C3CCC(O3)C2Cc2ccccc2CCC(=O)O)n1 (stereo not drawn)
- T50 (Mus musculus): 2.3 h
- logP [1]: 0.4
- IC50 (Homo sapiens [2]): 8 nM
- Kd (Thromboxane A2 receptor): 10 nM
- IC50 (Homo sapiens [3]): 53 nM

Compound: O=C(O)CCc1ccccc1CCC1C2CCC(O2)C1c1nc(C(=O)NCCCCC2CCCCC2)co1 (stereo not drawn)
- IC50 (Homo sapiens [2]): 63 nM
- IC50 (Homo sapiens [3]): 616 nM

Compound: O=C(O)c1cccc(CCC2C3CCC(O3)C2c2nc(C(=O)NCCCCC3CCCCC3)co2)c1 (stereo not drawn)
- IC50 (Homo sapiens [2]): 110 nM
- Kd (Thromboxane A2 receptor): 18.4 nM

Compound: CCCCCCCCCCNC(=O)c1coc(C2C3CCC(O3)C2Cc2ccccc2CCC(=O)O)n1 (stereo not drawn)
- T50 (Mus musculus): 4.3 h
- logP [1]: 3.86
- Kd (Thromboxane A2 receptor): 5.8 nM

Compound: CCC(C)(C)NC(=O)c1coc(C2C3CCC(O3)C2Cc2ccccc2CCC(=O)O)n1 (stereo not drawn)
- T50 (Mus musculus): 8.8 h
- logP [1]: 0.51
- IC50 (Homo sapiens [2]): 12 nM
- Kd (Thromboxane A2 receptor): 0.8 nM
- IC50 (Homo sapiens [3]): 30 nM

Compound: O=C(O)CCc1ccccc1CC1C2CCC(O2)C1c1nc(C(=O)NCCCCN2CCCCC2)co1 (stereo not drawn)
- logP [1]: 0.53
- IC50 (Homo sapiens [2]): 30 nM
- Kd (Thromboxane A2 receptor): 22 nM
- IC50 (Homo sapiens [3]): 137 nM

Compound: O=C(O)CCc1ccccc1CC1C2CCC(O2)C1c1nc(C(=O)NCCCCC(=O)NC2CCCCC2)co1 (stereo not drawn)
- logP [1]: 1.18
- IC50 (Homo sapiens [2]): 27 nM
- Kd (Thromboxane A2 receptor): 22 nM
- IC50 (Homo sapiens [3]): 82 nM

Compound: CS(=O)(=O)c1ccc(CCCCNC(=O)c2coc(C3C4CCC(O4)C3Cc3ccccc3CCC(=O)O)n2)cc1 (stereo not drawn)
- logP [1]: 0.32
- IC50 (Homo sapiens [2]): 26 nM

Compound: NC(=O)c1coc(C2C3CCC(O3)C2Cc2ccccc2CCC(=O)O)n1 (stereo not drawn)
- logP [1]: -0.78
- IC50 (Homo sapiens [2]): 44 nM
- IC50 (Homo sapiens [3]): 258 nM

Compound: O=C(O)Cc1ccccc1CC1C2CCC(O2)C1c1nc(C(=O)NCCCCC2CCCCC2)co1 (stereo not drawn)
- IC50 (Homo sapiens [2]): 14 nM
- Kd (Thromboxane A2 receptor): 19 nM
- IC50 (Homo sapiens [3]): 97 nM

Compound: CC(C)(C)CCCCNC(=O)c1coc(C2C3CCC(O3)C2Cc2ccccc2CCC(=O)O)n1 (stereo not drawn)
- T50 (Mus musculus): 36.5 h
- logP [1]: 3.41
- IC50 (Homo sapiens [2]): 8 nM
- Kd (Thromboxane A2 receptor): 0.6 nM
- IC50 (Homo sapiens [3]): 35 nM

Compound: O=C(O)CCc1ccccc1CC1C2CCC(O2)C1c1nc(CO)co1 (stereo not drawn)
- IC50 (Homo sapiens [2]): 31000 nM

Compound: O=C(O)CCCc1ccccc1CC1C2CCC(O2)C1c1nc(C(=O)NCCCCC2CCCCC2)co1 (stereo not drawn)
- IC50 (Homo sapiens [2]): 6 nM
- Kd (Thromboxane A2 receptor): 0.85 nM

Compound: CCCCCN(C)C(=O)c1coc(C2C3CCC(O3)C2Cc2ccccc2CCC(=O)O)n1 (stereo not drawn)
- T50 (Mus musculus): 11.3 h
- logP [1]: 1
- IC50 (Homo sapiens [2]): 9 nM
- Kd (Thromboxane A2 receptor): 11 nM

Compound: CNC(=O)c1coc(C2C3CCC(O3)C2Cc2ccccc2CCC(=O)O)n1 (stereo not drawn)
- T50 (Mus musculus): 7.5 h
- logP [1]: -0.11
- Kd (Thromboxane A2 receptor): 45 nM

Compound: O=C(O)Cc1cccc(CC2C3CCC(O3)C2c2nc(C(=O)NCCCCC3CCCCC3)co2)c1 (stereo not drawn)
- IC50 (Homo sapiens [2]): 12 nM
- Kd (Thromboxane A2 receptor): 1.2 nM
- IC50 (Homo sapiens [3]): 34 nM

Compound: CC(C)(C)NC(=O)c1coc(C2C3CCC(O3)C2Cc2ccccc2CCC(=O)O)n1 (stereo not drawn)
- T50 (Mus musculus): 7.4 h
- logP [1]: -0.02
- IC50 (Homo sapiens [2]): 12 nM
- Kd (Thromboxane A2 receptor): 19 nM
- IC50 (Homo sapiens [3]): 61 nM

Compound: O=C(O)CCc1ccccc1CC1C2CCC(O2)C1c1nc(C(=O)NCCCCCO)co1 (stereo not drawn)
- logP [1]: 1.07
- IC50 (Homo sapiens [2]): 15 nM
- Kd (Thromboxane A2 receptor): 20 nM
- IC50 (Homo sapiens [3]): 35 nM

Compound: O=C(O)COc1ccccc1CC1C2CCC(O2)C1c1nc(C(=O)NCCCCC2CCCCC2)co1 (stereo not drawn)
- IC50 (Homo sapiens [2]): 7 nM
- Kd (Thromboxane A2 receptor): 3.2 nM
- IC50 (Homo sapiens [3]): 8 nM

Compound: CS(=O)(=O)NC(=O)CCc1ccccc1CC1C2CCC(O2)C1c1nc(C(=O)NCCCCC2CCCCC2)co1 (stereo not drawn)
- IC50 (Homo sapiens [2]): 2 nM
- Kd (Thromboxane A2 receptor): 1.6 nM

Compound: O=C(O)CCc1ccccc1CC1C2CCC(O2)C1c1nc(C(=O)NCCCCc2ccc(O)cc2)co1 (stereo not drawn)
- logP [1]: 1.49
- IC50 (Homo sapiens [2]): 12 nM
- Kd (Thromboxane A2 receptor): 0.5 nM

Compound: O=C(O)CCc1ccccc1CC1C2CCC(O2)C1c1nc(C(=O)NC2CCCCC2)co1 (stereo not drawn)
- T50 (Mus musculus): 8.3 h
- logP [1]: 0.89
- Kd (Thromboxane A2 receptor): 4.5 nM

Compound: CN(CCCCC1CCCCC1)C(=O)c1coc(C2C3CCC(O3)C2Cc2ccccc2CCC(=O)O)n1 (stereo not drawn)
- logP [1]: 3.89
- IC50 (Homo sapiens [2]): 2 nM

Compound: O=C(O)CCc1ccccc1CC1C2CCC(O2)C1c1nc(C(=S)NCCCCC2CCCCC2)co1 (stereo not drawn)
- IC50 (Homo sapiens [2]): 2 nM
- Kd (Thromboxane A2 receptor): 10.6 nM
- IC50 (Homo sapiens [3]): 9 nM

Compound: CCOC(=O)CCc1ccccc1CC1C2CCC(O2)C1c1nc(C(=O)NCCCCC2CCCCC2)co1 (stereo not drawn)
- IC50 (Homo sapiens [2]): 290 nM

Compound: CC(C)(CCCCNC(=O)c1coc(C2C3CCC(O3)C2Cc2ccccc2CCC(=O)O)n1)C(=O)O (stereo not drawn)
- logP [1]: 0.5
- IC50 (Homo sapiens [2]): 64 nM

Compound: O=C(O)CCc1ccccc1CC1C2CCC(O2)C1c1nc(C(=O)OCCCCC2CCCCC2)co1 (stereo not drawn)
- IC50 (Homo sapiens [2]): 2 nM
- Kd (Thromboxane A2 receptor): 1 nM
- IC50 (Homo sapiens [3]): 10 nM

Compound: O=C(O)Cc1cccc(CCC2C3CCC(O3)C2c2nc(C(=O)NCCCCC3CCCCC3)co2)c1 (stereo not drawn)
- IC50 (Homo sapiens [2]): 146 nM
- Kd (Thromboxane A2 receptor): 16.3 nM

Compound: O=C(O)CCc1ccccc1CC1C2CCC(O2)C1c1nc(C(=O)Nc2ccc(Cl)cc2)co1 (stereo not drawn)
- T50 (Mus musculus): 25.8 h
- logP [1]: 2.52
- IC50 (Homo sapiens [2]): 6 nM

Compound: O=C(O)Cc1ccccc1CCC1C2CCC(O2)C1c1nc(C(=O)NCCCCC2CCCCC2)co1 (stereo not drawn)
- IC50 (Homo sapiens [2]): 1580 nM

Compound: CC(C)(Cc1ccccc1CC1C2CCC(O2)C1c1nc(C(=O)NCCCCC2CCCCC2)co1)C(=O)O (stereo not drawn)
- IC50 (Homo sapiens [2]): 4 nM
- Kd (Thromboxane A2 receptor): 36 nM
- IC50 (Homo sapiens [3]): 13 nM

Compound: O=C(NCCCCC1CCCCC1)c1coc(C2C3CCC(O3)C2Cc2ccccc2CCCO)n1 (stereo not drawn)
- IC50 (Homo sapiens [2]): 1540 nM
- Kd (Thromboxane A2 receptor): 112 nM

Compound: NC(=O)CCc1ccccc1CC1C2CCC(O2)C1c1nc(C(=O)NCCCCC2CCCCC2)co1 (stereo not drawn)
- IC50 (Homo sapiens [2]): 1070 nM

Compound: O=C(O)CCc1ccccc1CC1C2CCC(O2)C1c1nc(C(=O)NCCCCc2ccc(Cl)cc2)co1 (stereo not drawn)
- T50 (Mus musculus): 18.6 h
- logP [1]: 3.52
- Kd (Thromboxane A2 receptor): 0.2 nM
